# APJ agonist = activates the human apelin receptor APJ | CHO-K1 APJ PathHunter beta-arrestin, luminescence; 0% DMSO wells, 100% apelin | activation, % at 20 µM | actives 0.11% (n = 330,000);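 active means activation more than six SD over the plate average, tested at 20 µM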;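 further: 0% = DMSO alone and 100% = apelin-13 at 10 nM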
#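 Assay system – PathHunter CHO-K1 APJ (AGTRL-1) beta-arrestin reporter cells · Compound – one dose, 20 µM compound, 1% DMSO · Timing – compound 90 min 25 °C, reagent 1 h · Measured by – luminescence from split beta-galactosidase complementation, Galacton Star/Emerald II substrate · Measure – beta-arrestin recruitment to APJ as agonist activity, luminescent signal · Benchmarks – DMSO vs Apelin-13 10 nM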
# EBI2 antag = blocks human EBI2 receptor beta-arrestin signaling. EBI2 beta-arrestin recruitment, luminescence, 7a,25-OHC stimulated. actives 0.81% (n = 360,000). inhibition, % at 5 µM. P32249; in the data active means inhibition above about 38%;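 further: enzyme fragment complementation signal reports receptor beta-arrestin coupling in cells; 0% = agonist plus DMSO wells and 100% = wells without agonist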
# CCR6 antagonist = antagonists of human CCR6 receptor; P51684; CHO-K1 CCR6 PathHunter beta-arrestin, luminescence, CCL20-stimulated; inhibition, % at 20 µM; actives 0.49% (n = 340,000); AID 493098;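 active means compounds whose inhibition of the agonist-driven luminescence signal at 20 µM reaches about 50%, limit read from the data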;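 further: cells stimulated with CCL20 at 14 nM final; plate controls were DMSO with CCL20 for no effect and DMSO without agonist for full effect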
# APJ antagonist = blocks the human apelin receptor APJ; CHO-K1 APJ beta-arrestin complementation, luminescence; inhibition, % at 20 µM; actives 0.32% (n = 330,000);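 active means inhibition above about 40% at 20 µM, limit read from the data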;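 further: cells challenged with 10 nM apelin-13 agonist together with compound; plate controls were apelin-13 plus DMSO wells for no effect and DMSO wells lacking apelin-13 for full effect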
# HTR2A ag = agonists of mouse serotonin 5-HT2A receptor (HTR2A); activation, % at 7.6 µM; CHO-K1 mHTR2A beta-arrestin complementation, luminescence; percent of 30 µM serotonin response; P35363; actives 0.66% (n = 360,000);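 active means activation above a run cutoff, the mean activation of all tested compounds plus 3 SD, cut at about 14% in these data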;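 further: 0% = plate median of compound wells and 100% = 30 µM serotonin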
# CXCR6 inh = CXCR6 (human) receptor inhibition. O00574. CHO-K1 PathHunter CXCR6 beta-arrestin, luminescence. inhibition, % at 20 µM. actives 0.36% (n = 360,000). AID 602244; in the data active means inhibition above about 34%, passing the limit was not always enough;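 further: antagonist mode with CXCL16 agonist at 10 nM final; 0% = 10 nM CXCL16 with DMSO and 100% = unstimulated wells without agonist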
# Target sequence (O00574 whole entry, looked up): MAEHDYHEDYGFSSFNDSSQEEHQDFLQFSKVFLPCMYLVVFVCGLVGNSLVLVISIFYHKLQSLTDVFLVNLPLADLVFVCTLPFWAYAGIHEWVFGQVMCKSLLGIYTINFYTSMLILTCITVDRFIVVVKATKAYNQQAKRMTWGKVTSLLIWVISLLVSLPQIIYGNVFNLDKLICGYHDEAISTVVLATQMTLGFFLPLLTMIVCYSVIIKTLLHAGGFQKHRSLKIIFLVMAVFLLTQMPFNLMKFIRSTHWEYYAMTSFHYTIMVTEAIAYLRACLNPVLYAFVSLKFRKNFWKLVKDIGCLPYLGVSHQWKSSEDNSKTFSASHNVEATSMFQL
# EBI2 conf = EBI2 (human) antagonism, single concentration confirmation | shares compounds with EBI2 antag | EBI2 beta-arrestin luminescence, 7a,25-OHC antagonism | inhibition, % at 5 µM | actives 29% (n = 2,400);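 active means inhibition of at least 50%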
# EBI2 ag = EBI2 agonism counter-screen | EBI2-expressing cells, agonist mode, luminescence, 60 min; 0% vehicle, 100% 7α,25-dihydroxycholesterol control | shares compounds with EBI2 antag | AID 652000 | activation, % at 5 µM | 2,400 tested, under 10 active;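 active means activation of at least 50%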
# bGal counter = inhibits E. coli beta-galactosidase, counter-screen for EBI2 antagonists. shares compounds with EBI2 antag. purified beta-galactosidase, luminescent Galacton Star, 15 min. inhibition, % at 5 µM. actives 1% (n = 2,400). AID 652176;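 active means replicate-average signal at least 3 plate SD below neutral wells, shown as high inhibition, flagging enzyme-inhibiting false positives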;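 further: 0% = DMSO wells with enzyme and 100% = wells lacking enzyme; higher means stronger loss of beta-gal luminescence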
# An asterisk follows results filed as active; x = no result shown. A selection: hits, their analogues and other compounds. The true share with any hit is near 2.1%.
SMILES,APJ agonist,EBI2 antag,CCR6 antagonist,APJ antagonist,HTR2A ag,CXCR6 inh,EBI2 conf,EBI2 ag,bGal counter
COC(=O)C(=Cc1ccc(OCc2ccc([N+](=O)[O-])cc2)c(OC)c1)C(=O)OC,-5,57*,40,9,1,22,67*,1,3
Cc1ccc(/C=C/C(=O)NCc2ccncc2)cc1,0,64*,1,12,1,5,31,-1,-8
CCCCn1c(N)c(N(Cc2ccccc2OC)C(=O)COc2ccc(C)cc2)c(=O)[nH]c1=O,1,1,-6,13,4,4,x,x,x
N#Cc1ccc(OCC(=O)N2CCN(S(=O)(=O)c3cccc(Cl)c3)CC2)cc1,-1,54*,7,-10,-5,-6,21,1,8
OC[C@@H]1CN(Cc2ccc(Cl)cc2)C[C@H](n2cnc3c(NC4CCC4)ncnc32)O1,x,44*,x,x,-4,4,26,0,7
COc1ccc(S(=O)(=O)N2CCC3(CC2)OCCN3S(=O)(=O)c2ccc(C)cc2)cc1OC,10,0,18,-10,-3,0,x,x,x
COc1ccc(OCC(=O)N2CCN(S(=O)(=O)c3ccc(Cl)s3)CC2)cc1,-3,87*,6,6,5,-17,79*,1,2
O=C(c1ccc(Br)cc1)N1CCN(Cc2ccccc2)CC1,-1,48*,4,12,5,-3,36,0,5
O=C(NC(c1ccc(F)cc1)c1ccc2ccccc2n1)C1CCN(CCOc2ccc(Cl)cc2Cl)CC1 (stereo unspecified),x,64*,x,x,-3,4,47,0,2
Cc1ccc(S(=O)(=O)N2CCN(C(=O)NCc3ccc(F)cc3)CC2)c(C)c1,-1,68*,8,1,-3,-1,27,1,1
COc1ccc([C@H]2CC(=O)C=C(/C=C/c3ccc(C(F)(F)F)cc3)C2)cc1,-4,65*,-9,8,-6,6,33,0,9
COc1ccc(NC(=O)N2CCC(C(=O)c3ccc(F)cc3)CC2)cc1,9,53*,0,0,-3,0,36,-1,-9
COc1ccccc1N1CCN(C(=O)c2ccc(-c3ccccc3)cc2)CC1,0,74*,12,11,-11,-3,40,-1,-9
C=CCn1c(N)c(C(=O)Nc2ccc(C)c(C)c2)c2nc3ccccc3nc21,-2,10,-11,-9,-1,7,x,x,x
Cc1ccccc1[C@@H](NC(=O)OC(C)(C)C)C(=O)OC(C)(C)C,-4,7,15,14,6,9,x,x,x
CCOc1ccc(N(CC(=O)NCCSc2ccccn2)S(=O)(=O)c2ccc(Cl)cc2)cc1,0,24,11,4,-7,16,x,x,x
COc1ccc(C(=O)/C=C/c2ccc(F)cc2)c(OC(=O)c2ccc([N+](=O)[O-])cc2)c1,-4,54*,6,7,-2,10,26,0,8
CCOC(=O)c1c(C)nc(C)c(C(=O)OCC)c1-c1cccc([N+](=O)[O-])c1,x,59*,x,x,-1,-3,35,0,7

# High-throughput results deposited in PubChem by several laboratories.
